The source made the active and inactive calls. The rule behind the calls is not given here.
What was measured:
Platelet [1] = assay: Antiplatelet activity against human platelets assessed as inhibition of thrombin-induced platelets aggregation at 8 uM pretreated 3 mins before compound addition by aggregometer analysis; type: functional, cell-based
Summary of the method: (§1)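 Platelets isolated by differential centrifugation and resuspended in Tris/Hepes basal buffer pH 7.4. Exposed to compound or DMSO vehicle for 3 min, then thrombin 40 mU/mL added. Initial aggregation rate (velocity) recorded from aggregation traces. Means of four separate determinations ± S.E.M.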

Platelet [2] = assay: Antiplatelet activity against human platelets assessed as inhibition of collagen-induced platelets aggregation at 8 uM pretreated 3 mins before compound addition by aggregometer analysis; type: functional, cell-based
Summary of the method: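 Washed platelets in basal buffer pH 7.4 (2-4 × 10⁸ cells/mL) preincubated 3 min with compound (8 µM) or DMSO, then stimulated with collagen […] (so in the source). Aggregation rate relative to vehicle control; means of 4 experiments ± S.E.M.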

[3] = (§2) Antiplatelet activity against human platelets assessed as inhibition of thrombin-induced platelets aggregation pretreated 3 mins before compound addition by aggregometer analysis; type: functional, cell-based; details: Platelet; summary of the method: as §1
Platelet [4] = assay: as §2; type: functional, cell-based; summary of the method: as §1
Platelet [5] = assay: Antiplatelet activity against human platelets assessed as inhibition of thrombin-induced platelets aggregation at >4 uM pretreated 3 mins before compound addition by aggregometer analysis; type: functional, cell-based
Platelet [6] = assay: Antiplatelet activity against human platelets assessed as inhibition of Ca2+-ionophore ionomycin-induced platelets aggregation at 2 to 8 uM pretreated 3 mins before compound addition by aggregometer analysis; type: functional, cell-based
Summary of the method: (§3)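 Washed platelets (ACD/apyrase/prostacyclin, differential centrifugation, resuspended in Tris/Hepes basal buffer pH 7.4, 2-4 × 10⁸ cells/mL) preincubated 3 min with test agent or DMSO. Then 20 nM PMA or ionomycin added. Maximal aggregation rate after agonist taken as 100% without compound. Means of 4 experiments ± S.E.M.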

Platelet [7] = assay: Antiplatelet activity against human platelets assessed as inhibition of phorbol-ester-induced platelets aggregation at 2 to 8 uM pretreated 3 mins before compound addition by aggregometer analysis; type: functional, cell-based; summary of the method: as §3
Platelet [8] = assay: Increase in cytosolic calcium level in human platelets at 2 uM using fluorescent probe fura 2 by fluorescence assay; type: functional, cell-based
Summary of the method: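 Cytosolic Ca²⁺ monitored with fura 2 (excitation 340/385 nm, emission 505 nm) in stirred thermostated cuvette after 2 µM compound addition alone, versus DMSO vehicle. Representative of three experiments.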

Platelet [9] = assay: Increase in thrombin-indcued cytosolic calcium level in human platelets at 2 uM treated 1 min before thrombin challenge using fluorescent probe fura 2 by fluorescence assay; type: functional, cell-based
Summary of the method: (§4)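 Fura 2-loaded platelets in stirred thermostated cuvette; excitation 340/385 nm, emission 505 nm. Compound (2 µM) or DMSO added, thrombin 40 mU/mL given 1 min or 3 min later. Also run with 0.5 mM EGTA added 1 min before compound. Traces representative of three experiments.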

Platelet [10] = assay: Decrease in thrombin-indcued cytosolic calcium level in human platelets at 2 uM treated 3 mins before thrombin challenge using fluorescent probe fura 2 by fluorescence assay; type: functional, cell-based; summary of the method: as §4
Homo sapiens [11] = organism: Homo sapiens; assay: Inhibition of protein tyrosine kinase phosphorylation in human platelets at 2 uM by SDS/PAGE analysis
Summary of the method: (§5)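 Platelets at 300 × 10⁶ cells/mL in basal medium pretreated 3 min with 2 µM compound or DMSO, then left resting or stimulated with thrombin 40 mU/mL. Proteins run on 10% SDS/PAGE, blotted, probed with anti-phosphotyrosine PY20, detected by ECL. Actin immunoblot served as loading control. Four experiments.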

Homo sapiens [12] = organism: Homo sapiens; assay: Inhibition of protein tyrosine kinase phosphorylation in thrombin-stimulated human platelets at 2 uM treated 3 mins before thrombin challenge by SDS/PAGE analysis; summary of the method: as §5
[13] = Toxicity in human platelets assessed as LDH release at 4 uM after 1 hr; type: cell-based; details: platelet
Summary of the method: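 Platelets (2 × 10⁸ cells/mL) incubated 1 h at 37 °C with compound, then centrifuged 3 min at 3000 g. Supernatant LDH measured with 5 mM NADH and 50 mM pyruvate as OD decrease at 340 nm. Total LDH determined after 0.1% Triton X-100 lysis.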

[14] = Toxicity in human platelet assessed as cell viability at 4 uM after 4 to 6 hrs by alamar blue method; type: cell-based
Summary of the method: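 Platelet suspensions with 1 mM NaHCO3 and 0.2% BSA kept at 37 °C under 5% CO₂ with compound for 4-6 h. Viability read fluorimetrically by Alamar Blue reduction.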

SMILES | inhibition (Platelet [1]) | inhibition (Platelet [2]) | other results
CCn1ccc2c3c(=O)c(-c4ccccc4)c[nH]c3ccc21 | Active | Active | –
O=c1[nH]c(-c2ccccc2)nc2ccc3c(ccn3CC3CC3)c12 | Active | Active | –
O=c1c(-c2ccccc2)c[nH]c2c1ccc1[nH]ccc12 | Active | Active | –
CCn1ccc2c3c(=O)[nH]c(-c4ccccc4)nc3ccc21 | Active | Active | –
CCn1ccc2c3c(=O)[nH]c(-c4ccc(OC)cc4)nc3ccc21 | Active | Active | –
O=c1c(-c2ccccc2)c[nH]c2ccc3[nH]ccc3c12 | Active | Active | –
O=c1[nH]c(-c2ccccc2)nc2ccc3[nH]ccc3c12 | Active | Active | IC50 [3]: 1.79 µM; inhibition (Platelet [4]): Dose-dependent effect; inhibition (Platelet [5]): Active; inhibition (Platelet [6]): Active; inhibition (Platelet [7]): Active; Activity (Platelet [8]): Active; Activity (Platelet [9]): Active; Activity (Platelet [10]): Active; inhibition (Homo sapiens [11]): inactive; inhibition (Homo sapiens [12]): Active; Activity [13]: Non-toxic; Activity [14]: Toxic
CCn1ccc2c3[nH]cc(-c4ccccc4)c(=O)c3ccc21 | Active | Active | –
